# Measured values collected from several papers.
# Each line is one published result; the experiments were not run side by side.
# Target: SRSF protein kinase 2 (SRPK2, Homo sapiens, UniProt P78362)
SMILES,test,conditions,measurement,result
CN(C)CC#Cc1ccc(OCCCc2sc(N3CCc4cccc(C(=O)Nc5nc6ccccc6s5)c4C3)nc2C(=O)O)c(F)c1,"cell-free assay, competition with immobilised ligand",1 µM,remaining binding,100%
Cn1c2c(c3ccc(Cl)c(Cl)c31)C(C#N)C(C)(C)NC2=O (stereo not drawn),"thermal stability, DSF",10 µM,ΔTm,0.6 °C
CN1CCN(c2cnc3c(C4CCN(C(=O)c5ccc(OC(F)(F)F)cc5N)CC4)ncnc3c2)CC1,"cell-free assay, competition with immobilised ligand",1 µM,remaining binding,78%
Nc1ncnc2occ(-c3ccc(NC(=O)Nc4cc(C(F)(F)F)ccc4F)cc3)c12,"cell-free assay, inhibitor",20 µM,remaining signal,100%
O=C(Nc1cnn(-c2csc(C(=O)NC3COC3)c2)c1)Nc1c(F)cccc1Cl,"enzyme activity, inhibitor",5 µM,remaining activity,94%
COc1cc2ncnc(Nc3ccc(Oc4ccccc4)c(C)c3C)c2cc1OC,"enzyme activity, inhibitor",1 µM,inhibition,-3%
COc1cccc(CNC(=O)c2nc3scc(COCc4ccc(C(=O)O)cc4)c3c(=O)[nH]2)c1,"cell-free assay, competition with immobilised ligand",1 µM,remaining binding,100%
N#CCCc1ccc2c(c1)-c1[nH]c3ccc([N+](=O)[O-])cc3c1CC(=O)N2,cell-free assay,0.5 µM,remaining signal,109%
CNC(=O)Nc1ccc2c(c1)[C@@]1(CC2)OC(=O)N(CC(=O)N(Cc2ccc(F)cc2)[C@@H](C)C(F)(F)F)C1=O,"cell-free assay, competition with immobilised ligand",1 µM,remaining binding,100%
N#CC1c2c([nH]c3c(Cl)c(Cl)ccc23)C(=O)NC12CCCCC2 (racemic),"thermal stability, DSF",10 µM,ΔTm,0.7 °C
CNC(=O)c1cc(Oc2ccc(NC(=O)Nc3ccc(Cl)c(C(F)(F)F)c3)cc2)ccn1,"enzyme activity, inhibitor",10 µM,inhibition,12%
COc1cc(-c2cc(-c3ccc(N4CCNCC4)cc3)cnc2C)cc(OC)c1OC,"enzyme activity, inhibitor",1 µM,inhibition,2%
CCCOc1ccc(OC)c(F)c1C(=O)c1ccc(C(=O)N[C@@H]2CNC[C@H]2NC(=O)c2ccc3[nH]ncc3c2)cc1,"enzyme activity, inhibitor",10 µM,remaining activity,93%
Cn1c2c(c3ccc(Cl)c(Cl)c31)C(C#N)C1(CCNCC1)NC2=O (racemic),"thermal stability, DSF",10 µM,ΔTm,2.4 °C
CC(C)(C)c1nc2c(s1)c1nc(N)ncc1c1ccc(NS(=O)(=O)c3c(F)cccc3F)c(F)c12,"enzyme activity, inhibitor, radiometric",1 µM,remaining activity,108%
CCN1CCC2(CC1)NC(=O)c1c(c3ccc(Cl)c(Cl)c3n1C)C2C#N (racemic),"thermal stability, DSF",10 µM,ΔTm,0.5 °C
O=C(NS(=O)(=O)c1ccc(NCC2CCOCC2)c([N+](=O)[O-])c1)c1ccc(N2CCN(Cc3ccc(C(F)(F)F)cc3-c3ccc(Cl)cc3)CC2)cc1Oc1cnc2[nH]ccc2c1,"cell-free assay, competition with immobilised ligand",1 µM,remaining binding,100%
Cn1c2c(Cl)c(Cl)ccc2c2cc(N)[nH]c(=O)c21,"thermal stability, DSF",10 µM,ΔTm,0.1 °C
Cc1ccc(Nc2nccc(N(C)c3ccc4c(C)n(C)nc4c3)n2)cc1S(N)(=O)=O,"enzyme activity, inhibitor",0.3 µM,inhibition,-9%
CC(C1CC1)n1cnc2c(NCc3cccc(C(F)(F)F)c3)nc(NCCN(C)C)nc21 (stereo not drawn),"enzyme activity, inhibitor",5 µM,inhibition,> 50%
COc1cc(Cl)c(C(=O)N[C@@H](CN[C@H]2CC[C@@H](N)CC2)Cc2ccc(C#N)cc2)cc1-c1ccc(CN[C@H](C)c2ccc(C)cc2)o1,"enzyme activity, inhibitor",1 µM,remaining activity,98%
